Reference: ChEMBL document CHEMBL1649446, “Comparative antipneumococcal activities of sulopenem and other drugs” (2009)

Legend:
Assay type in all cases: functional
Streptococcus pneumoniae [1] = test: Antimicrobial activity against Streptococcus pneumoniae isolate 2688 by agar dilution method
In short: (§1)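 Agar dilution MIC on Mueller-Hinton agar with 5% sheep blood, inocula 10^4 CFU/spot; amoxicillin-clavulanate combined 1:2; S. pneumoniae ATCC 49619 quality control each run.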

Streptococcus pneumoniae [2] = test: Antimicrobial activity against Streptococcus pneumoniae isolate 3791 by agar dilution method; in short: as §1
Streptococcus pneumoniae [3] = test: Antimicrobial activity against Streptococcus pneumoniae isolate 3587 by agar dilution method
Streptococcus pneumoniae [4] = test: Antimicrobial activity against Streptococcus pneumoniae isolate 33 by agar dilution method; in short: as §1
Streptococcus pneumoniae [5] = test: Antimicrobial activity against Streptococcus pneumoniae isolate 1384 by agar dilution method; in short: as §1
Streptococcus pneumoniae [6] = test: Antimicrobial activity against Streptococcus pneumoniae isolate 1147 by agar dilution method; in short: as §1
Streptococcus pneumoniae [7] = test: Antimicrobial activity against Streptococcus pneumoniae isolate 4747 by agar dilution method; in short: as §1
Streptococcus pneumoniae [8] = test: Antimicrobial activity against Streptococcus pneumoniae isolate 3282 by agar dilution method
Streptococcus pneumoniae [9] = test: Antimicrobial activity against Streptococcus pneumoniae isolate 2617 by agar dilution method; in short: as §1
Streptococcus pneumoniae [10] = test: Antimicrobial activity against Streptococcus pneumoniae isolate 24 by agar dilution method
Streptococcus pneumoniae [11] = test: Antimicrobial activity against Streptococcus pneumoniae isolate 2880 by agar dilution method; in short: as §1
Streptococcus pneumoniae [12] = test: Antimicrobial activity against Streptococcus pneumoniae isolate 4755 by agar dilution method; in short: as §1
Streptococcus pneumoniae [13] = test: Antimicrobial activity against Streptococcus pneumoniae isolate 3346 by agar dilution method
Streptococcus pneumoniae [14] = test: Antimicrobial activity against Streptococcus pneumoniae isolate 1146 by agar dilution method; in short: as §1
Streptococcus pneumoniae [15] = test: Antimicrobial activity against Streptococcus pneumoniae isolate 3260 by agar dilution method
Streptococcus pneumoniae [16] = test: Antimicrobial activity against Streptococcus pneumoniae isolate 3681 by agar dilution method; in short: as §1
Streptococcus pneumoniae [17] = test: Antimicrobial activity against Streptococcus pneumoniae isolate 1394 by agar dilution method
Streptococcus pneumoniae [18] = test: Antimicrobial activity against compound-resistant Streptococcus pneumoniae by agar dilution method
In short: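 Agar dilution on Mueller-Hinton agar with 5% sheep blood, inocula 10^4 CFU/spot. Panel of 45 drug-resistant serotype 19A pneumococci, plus 297 clinical strains grouped as penicillin-susceptible, -intermediate or -resistant (some macrolide- or levofloxacin-resistant, with defined mechanisms). Amoxicillin combined with clavulanate 1:2. S. pneumoniae ATCC 49619 quality control included in each run. MIC range, MIC50 and MIC90 reported.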

Streptococcus pneumoniae [19] = test: Antimicrobial activity against Streptococcus pneumoniae isolate 1397 by agar dilution method; in short: as §1
Streptococcus pneumoniae [20] = test: Antimicrobial activity against Streptococcus pneumoniae isolate 3412 by agar dilution method; in short: as §1
Streptococcus pneumoniae [21] = test: Antimicrobial activity against Streptococcus pneumoniae isolate 2874 by agar dilution method; in short: as §1
Streptococcus pneumoniae [22] = test: Antimicrobial activity against Streptococcus pneumoniae isolate 3458 by agar dilution method
Streptococcus pneumoniae [23] = test: Antimicrobial activity against Streptococcus pneumoniae isolate 1424 by agar dilution method; in short: as §1
Streptococcus pneumoniae [24] = test: Antimicrobial activity against compound-intermediate Streptococcus pneumoniae by agar dilution method; in short: as §1
Streptococcus pneumoniae [25] = test: Antimicrobial activity against Streptococcus pneumoniae isolate 3275 by agar dilution method; in short: as §1
Streptococcus pneumoniae [26] = test: Antimicrobial activity against Streptococcus pneumoniae isolate 1055 by agar dilution method
Streptococcus pneumoniae [27] = test: Antimicrobial activity against Streptococcus pneumoniae isolate 2686 by agar dilution method; in short: as §1
Streptococcus pneumoniae [28] = test: Antimicrobial activity against Streptococcus pneumoniae isolate 3374 by agar dilution method; in short: as §1
Streptococcus pneumoniae [29] = test: Antimicrobial activity against Streptococcus pneumoniae isolate 3481 by agar dilution method; in short: as §1
Streptococcus pneumoniae [30] = test: Antimicrobial activity against Streptococcus pneumoniae isolate 3455 by agar dilution method
Streptococcus pneumoniae [31] = test: Antimicrobial activity against Streptococcus pneumoniae isolate 1564 by agar dilution method
Streptococcus pneumoniae [32] = test: Antimicrobial activity against compound-susceptible Streptococcus pneumoniae by agar dilution method; in short: as §1
Streptococcus pneumoniae [33] = test: Antimicrobial activity against Streptococcus pneumoniae isolate 37 by agar dilution method; in short: as §1

CC1(C)S[C@@H]2[C@H](NC(=O)Cc3ccccc3)C(=O)N2[C@H]1C(=O)O [PENICILLIN G]
1 µg/mL: MIC (Streptococcus pneumoniae [9]) | MIC (Streptococcus pneumoniae [16]) | MIC90 (Streptococcus pneumoniae [24]) | MIC (Streptococcus pneumoniae [25])
16 µg/mL: MIC (Streptococcus pneumoniae [31])
0.06 µg/mL: MIC90 (Streptococcus pneumoniae [32])
8 µg/mL: MIC (Streptococcus pneumoniae [1]) | MIC (Streptococcus pneumoniae [12]) | MIC (Streptococcus pneumoniae [21]) | MIC (Streptococcus pneumoniae [29])
4 µg/mL: MIC (Streptococcus pneumoniae [4]) | MIC (Streptococcus pneumoniae [5]) | MIC (Streptococcus pneumoniae [6]) | MIC (Streptococcus pneumoniae [7]) | MIC (Streptococcus pneumoniae [8]) | MIC (Streptococcus pneumoniae [10]) | MIC (Streptococcus pneumoniae [11]) | MIC (Streptococcus pneumoniae [13]) | MIC (Streptococcus pneumoniae [14]) | MIC (Streptococcus pneumoniae [15]) | MIC (Streptococcus pneumoniae [17]) | MIC90 (Streptococcus pneumoniae [18]) | MIC (Streptococcus pneumoniae [22]) | MIC (Streptococcus pneumoniae [27]) | MIC (Streptococcus pneumoniae [30]) | MIC (Streptococcus pneumoniae [33])
0.03 µg/mL: MIC50 (Streptococcus pneumoniae [32])
0.25 µg/mL: MIC50 (Streptococcus pneumoniae [24])
2 µg/mL: MIC (Streptococcus pneumoniae [2]) | MIC (Streptococcus pneumoniae [3]) | MIC (Streptococcus pneumoniae [18]) | MIC50 (Streptococcus pneumoniae [18]) | MIC (Streptococcus pneumoniae [19]) | MIC (Streptococcus pneumoniae [20]) | MIC (Streptococcus pneumoniae [23]) | MIC (Streptococcus pneumoniae [26]) | MIC (Streptococcus pneumoniae [28])
